Bioassay records (PubChem BioAssay)
Fam108B counter – counter-screen for RBBP9 inhibitors: inhibitors of mouse Fam108B; recombinant Fam108B, FP-Rh probe fluorescence polarization; inhibition, % at 9.51 µM; hit rate 0.33% among 300,000;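 active = inhibition above the screen mean inhibition plus 3 SD, computed separately per campaign, cut at about 18% in these data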;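 note: inhibitors lower polarization as less probe binds the enzyme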
RBBP9 inhibitor – inhibitors of human serine hydrolase RBBP9 | recombinant RBBP9, FP-Rh probe fluorescence polarization | inhibition, % at 7.94 µM | hit rate 0.2% among 220,000;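 active = inhibition above the campaign mean of all tested compounds plus 3 SD, cut at about 14% in these data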;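 note: plate controls were DMSO wells with RBBP9 for no effect and wells lacking RBBP9 protein for full effect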
Target sequence (O75884 whole entry, looked up): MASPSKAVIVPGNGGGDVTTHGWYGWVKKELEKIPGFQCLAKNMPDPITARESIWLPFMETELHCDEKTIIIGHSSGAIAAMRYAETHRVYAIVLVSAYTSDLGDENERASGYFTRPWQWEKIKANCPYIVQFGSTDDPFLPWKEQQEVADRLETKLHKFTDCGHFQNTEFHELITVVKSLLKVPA
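Measured by – fluorescence polarization · Test system – RBBP9 protein · Input – 2.5 µM RBBP9 dispensing solution, before mixing · Measure – percent inhibition from mP, scaled between DMSO and no-protein wells · Benchmarks – DMSO-treated enzyme wells and wells lacking RBBP9 · Times – preincubation 30 min plus labeling 45 min at 25 °C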
LYPLA1 counter – LYPLA1 (human) inhibition in PME1 counter-screen; O75608; recombinant LYPLA1, FP-Rh probe fluorescence polarization; inhibition, % at 5.9 µM; hit rate 0.16% among 320,000;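 active = inhibition above the mean of all tested compounds plus 3 SD, set per campaign, cut at about 14% in these data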;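 note: inhibitors block serine hydrolase probe labeling of LYPLA1 so polarization falls; 0% = enzyme with DMSO and 100% = wells lacking LYPLA1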
Target sequence (O75608 whole entry, looked up): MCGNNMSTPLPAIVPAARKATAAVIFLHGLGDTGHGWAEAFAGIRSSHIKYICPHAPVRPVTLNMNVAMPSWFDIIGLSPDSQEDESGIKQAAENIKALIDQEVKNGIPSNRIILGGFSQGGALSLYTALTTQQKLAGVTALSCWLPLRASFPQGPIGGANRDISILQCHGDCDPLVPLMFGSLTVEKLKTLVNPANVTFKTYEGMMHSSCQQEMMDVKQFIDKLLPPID
PME-1 primary – blocks human protein phosphatase methylesterase 1 | Q9Y570 | recombinant PME-1, FP-Rh probe fluorescence polarization | inhibition, % at 5.9 µM | hit rate 0.53% among 320,000;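 active = inhibition above the campaign mean of all compounds plus 3 SD, cut at about 26% in these data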;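 note: competitive labeling of PME-1 active site by serine hydrolase directed probe; 0% = PME-1 with DMSO and 100% = wells lacking PME-1 enzyme; inhibitors block probe labeling so polarization falls and inhibition rises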
LYPLA2 inh – counter-screen for PME1 inhibitors: inhibitors of human LYPLA2; AID 2177; hit rate 0.38% among 320,000; recombinant LYPLA2, FP-Rh probe fluorescence polarization; inhibition, % at 5.9 µM; O95372;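 active = inhibition above the screen-wide mean plus 3 SD, limit set per campaign, cut at about 26% in these data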;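 note: 0% = LYPLA2 with DMSO and 100% = wells lacking LYPLA2 enzyme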
Target sequence (O95372 whole entry, looked up): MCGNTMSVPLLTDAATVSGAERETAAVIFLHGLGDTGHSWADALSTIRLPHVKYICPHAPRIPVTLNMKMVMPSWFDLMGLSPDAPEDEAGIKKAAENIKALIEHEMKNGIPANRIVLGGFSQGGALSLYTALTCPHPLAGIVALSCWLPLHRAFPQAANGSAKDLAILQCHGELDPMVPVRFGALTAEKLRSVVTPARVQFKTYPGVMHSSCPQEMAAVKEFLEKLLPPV
Fam108b confirm – confirmation of mouse Fam108b serine hydrolase inhibitors; inhibition, % at 9.51 µM; shares compounds with Fam108B counter; recombinant Fam108b, FP-Rh probe fluorescence polarization; hit rate 44% among 930;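 active = inhibition above a limit from the primary screen, the mean over all compounds plus 3 SD, cut at about 19% in these data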;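 note: 0% = median of active Fam108b wells and 100% = catalytically dead S170A mutant; inhibitors free the probe so polarization falls as inhibition rises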
Fam108b inh – mouse ABHD17B inhibition; hit rate 44% among 260; shares compounds with Fam108B counter; inhibition, % at 20 µM; recombinant Fam108b, gel-based ABPP, fluorophosphonate probe; in the data active = inhibition above about 40%
An asterisk follows results filed as active; . = no result shown; + = active, no number. Sampled rows, rich in hits. Any-hit rate of the full collection: about 0.99%.

SMILES	Fam108B counter	RBBP9 inhibitor	LYPLA1 counter	PME-1 primary	LYPLA2 inh	Fam108b confirm	others
Cn1c(C(=O)N2CCCC(Nc3ccc(F)cc3)C2)cc2ccccc21 (stereo not drawn)	-3	.	-5	2	-1	.
COc1ccc(-c2[nH]c(-c3cc(OC)c4c(c3)OCO4)nc2-c2ccccc2)cc1	19*	0	0	9	-6	-9
O=C(NCc1ccccc1)c1sc(=S)n2c1[nH]c(=O)c1ccccc12	40*	-5	-3	11	5	55*	Fam108b inh=0
O=C(O)c1cc(S(=O)(=O)N2CCCCCC2)ccc1Cl	-2	-3	-3	-1	-8	.
O=C(COc1cccc([N+](=O)[O-])c1)NN1C(=O)c2ccccc2C1=O	-4	.	-1	4	4	.
Cc1cccc(NC(=O)COC(=O)c2cccc3c2C(=O)c2ccccc2C3=O)c1C	5	-5	-4	41*	6	.
COc1ccc(/C=C2\SC(=S)N(CCC(=O)Nc3cccc(O)c3)C2=O)cc1OC	-9	.	-9	-15	-17	.
O=C(NCCCN1CCOCC1)C1CCN(S(=O)(=O)c2cccc(C(F)(F)F)c2)CC1	.	.	0	5	1	.
Oc1cccc(NC(=S)N=Nc2c(O)[nH]c3ccc(Br)cc23)c1	24*	9	-7	33*	1	8
Cc1ccc2[nH]c(C)c(CCNC(=O)C3CCCCC3C(=O)OCC(F)(F)F)c2c1 (stereo not drawn)	0	-9	-2	3	3	.
CN(C1CCCCC1)S(=O)(=O)c1ccc2c(c1)c(=O)c(C(=O)NCCCN1CCCC1)cn2C	-1	3	1	4	-8	.
CCOc1ccccc1OCCN1CCC(Cc2ccccc2)CC1	-5	-7	2	-2	17	.
CN(C)c1ccc(NC(=O)c2cccc(C(=O)Nc3ccc(N(C)C)cc3)n2)cc1	21*	10	7	-18	2	32*	Fam108b inh=35
Cc1ccc(Cl)cc1NC1=C/C(=N\S(=O)(=O)c2cccs2)c2ccccc2C1=O	24*	-6	0	24	4	20*
CNc1oc(/C=C/c2cccc(OC)c2)nc1C#N	3	.	2	6	-12	.
COc1ccc(-c2[nH]ncc2/C=N/NC(=O)c2cccc([N+](=O)[O-])c2)cc1OC	5	-8	2	1	-5	.
CCOCC(=O)Nc1ccc(S(=O)(=O)N2CCC(c3nc4ccccc4[nH]3)CC2)cc1	3	.	1	-4	4	.
CN=Cc1sc2ccccc2c1O	2	-10	0	-5	-3	.
COCCCNC(=O)CCCCCNS(=O)(=O)c1ccc(Br)cc1	-3	-6	3	-3	-8	.
O=C(Nc1ccc(N2CCOCC2)cc1)Nc1ccc2nc(-c3ccco3)c(-c3ccco3)nc2c1	26*	0	-5	65*	13	13
O=c1c2cnn(-c3ccccc3)c2nc(-c2cccs2)n1-c1ccc(Cl)cc1	-11	5	-4	5	3	.
CCN(CC)C(=O)CSCc1cnn(-c2ccccc2)c1-n1cccc1	-1	5	1	3	2	.
C/C(=N\Nc1ccc(S(=O)(=O)Nc2ccc(Cl)cc2)cc1[N+](=O)[O-])c1ccc(N2CCOCC2)cc1	35*	4	-2	2	1	5
CCN(CC)c1ccc(/C=N/NC(=O)c2c[nH]c3ccccc23)cc1	23*	-7	2	20	0	-3
COc1ccc(OC)c(/C=N/NC(=O)c2cc3c(OC)c(OC)ccc3[nH]2)c1	19*	-2	-5	31*	-6	17
SMILES	Fam108B counter	RBBP9 inhibitor	LYPLA1 counter	PME-1 primary	LYPLA2 inh	Fam108b confirm	others
O=C(Cc1cccs1)NCc1ccc(Cl)cc1Cl	4	.	0	9	-4	.
CN(C)c1ncc(C2=C(Cl)C(=O)C(N3CCCC3)=C(Cl)C2=O)s1	26*	12	-3	4	0	-4
COc1ccc(/C=C2/SC(=S)N(CCCC(=O)Nc3cccc(O)c3)C2=O)cc1	-6	.	-26	-20	-36	.
O=c1[nH]c(Nc2ccccc2)cc2ccccc12	24*	2	4	9	7	37*	Fam108b inh=0
O=[N+]([O-])c1ccc(N/N=C/c2c[nH]c3ccccc23)c(S(=O)(=O)Nc2ccc(Cl)cc2)c1	38*	11	2	-1	-1	+
CCOc1cc(C2Nc3cccc4cccc(c34)N2)ccc1O	63*	-1	-31	23	-17	24*
CCc1ccc(CNc2ccc(O)cc2)cc1	37*	4	6	38*	13	14
O=C(Cn1c(O)c(/C=C2\C=Nc3ccc(Br)cc32)sc1=O)N1CCCC1	8	-1	5	2	0	.
CCOC(=O)C1CCCN(C(=O)c2ccc(CNS(=O)(=O)c3ccc(C)cc3)cc2)C1 (stereo not drawn)	1	6	0	1	12	.
COc1ccccc1CC(=O)NNS(=O)(=O)c1ccc([N+](=O)[O-])cc1	21*	-6	2	-4	-3	-13
Fc1ccc(/C=C\c2nccc3c2[nH]c2ccccc23)cc1	19*	-12	-10	-33	-12	1
Cc1cccc(C)c1NC(=O)c1cccc2c1-c1ccccc1C2=O	0	-1	1	-1	8	.
Cc1ccc(/C=C\c2nccc3c2[nH]c2ccccc23)cc1	24*	-5	-14	-45	-32	10
CCOc1cc(N(CC)CC)ccc1/C=C(/C#N)c1nc2ccccc2[nH]1	8	-3	-16	30*	-17	.
CC(=O)C1C(=O)c2c(cccc2[N+](=O)[O-])C1=Nc1ccc(S(N)(=O)=O)cc1 (stereo not drawn)	20*	-1	2	26*	10	22*
CC(C)(C)c1ccc(-n2ncc3c2CCCC3NC(=O)C2=NNC(=O)CC2)cc1 (stereo not drawn)	2	.	5	-5	16	.
Nc1c(C(=O)Nc2ccc(F)cc2)sc(=S)n1-c1ccccc1F	4	1	5	-1	-3	.
COc1ccc(-c2csc(NC(=O)c3ccccc3NS(=O)(=O)c3ccc(C)cc3)n2)cc1	36*	1	-6	21	13	12
COc1ccc(NC(=O)CN2C(=O)NC(CC(C)C)C2=O)cc1S(=O)(=O)N1CCOCC1 (stereo not drawn)	.	.	-1	2	4	.
COc1cccc(CNCC2CCCO2)c1 (stereo not drawn)	-1	.	0	-1	4	.
Clc1ccc(C2Nc3cccc4cccc(c34)N2)cc1Cl	24*	.	-5	15	-5	21*
COc1ccc(C=NNC(=O)c2ccc(O)cc2)cc1CN1CCCc2ccccc21	.	.	.	.	.	.	Fam108b inh=90*
